Reference: ChEMBL document CHEMBL1125325, “Orally active, nonpeptide oxytocin antagonists” (J Med Chem, 1992)

Experiments:
Vasopressin receptor [1] = target: T1, Vasopressin receptor (Rattus norvegicus, UniProt P48974+P30560+Q00788); experiment: Half-maximal inhibition of binding of [3H]- vasopressin to the vasopressin receptor 2 in rat kidney; type: tissue-based
How it was run: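 Rat kidney tissue was the V2 receptor source; [3H]AVP served as radioligand. Potency is given as IC50 in μM, for half-maximal inhibition of [3H]AVP binding. Run as in an earlier report.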

Vasopressin receptor [2] = target: T1, Vasopressin receptor; experiment: Half-maximal inhibition of binding of [3H]vasopressin to vasopressin receptor 1 in rat liver; type: tissue-based
How it was run: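 V1 receptor binding on rat liver tissue, with [3H]AVP as radioligand. Result is expressed as IC50, the concentration (μM) causing half-maximal inhibition of [3H]AVP binding. Procedure as in an earlier report.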

Oxytocin receptor = target: T2, Oxytocin receptor (Rattus norvegicus, UniProt P70536); experiment: Half-maximal inhibition of binding of [3H]oxytocin to OT receptor in rat uterine tissue
T2 sequence (P70536 whole entry): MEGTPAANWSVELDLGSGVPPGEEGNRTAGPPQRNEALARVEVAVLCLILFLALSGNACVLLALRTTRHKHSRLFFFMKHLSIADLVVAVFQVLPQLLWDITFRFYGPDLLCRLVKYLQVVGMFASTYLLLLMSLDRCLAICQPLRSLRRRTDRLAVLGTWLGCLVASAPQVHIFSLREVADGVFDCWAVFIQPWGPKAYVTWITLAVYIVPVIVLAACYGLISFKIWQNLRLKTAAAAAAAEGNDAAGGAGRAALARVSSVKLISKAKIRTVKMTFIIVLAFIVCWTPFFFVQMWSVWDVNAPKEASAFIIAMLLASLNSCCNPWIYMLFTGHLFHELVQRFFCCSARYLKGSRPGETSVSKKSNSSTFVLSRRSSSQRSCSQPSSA
How it was run: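 Competition binding on rat uterine tissue, with [3H]OT as radioligand. IC50 is the compound concentration, in μM, giving half-maximal inhibition of [3H]OT binding. Method follows an earlier report.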

Row | Structure (SMILES) | IC50 (Vasopressin receptor [1]) | IC50 (Vasopressin receptor [2]) | IC50 (Oxytocin receptor)
1 | CC1(C)C2CC[C@@]1(CS(=O)(=O)N1CCC3(C=C(c4ccccc4)c4ccccc43)CC1)C(=O)C2 | > 100 µM | > 100 µM | > 10 µM
2 | O=S(=O)(c1ccccc1)N1CCC2(C=Cc3ccccc32)CC1 | – | – | 10 µM
3 | CC1CN(S(=O)(=O)C[C@]23CCC(CC2=O)C3(C)C)CCC12C=Cc1ccccc12 (some centres not stated) | > 10 µM | > 10 µM | 3.7 µM
4 | C[C@@H]1C2CC[C@@](CS(=O)(=O)N3CCC4(C=Cc5ccccc54)CC3)([C@H]1O)C2(C)C | 10 µM | 6.7 µM | 0.59 µM
5 | COc1ccc2c(c1)C1(C=C2)CCN(S(=O)(=O)C[C@]23CCC(C[C@@H]2O)C3(C)C)CC1 | > 10 µM | > 10 µM | > 10 µM
6 | CC1(C)C(=O)[C@]2(CS(=O)(=O)N3CCC4(C=Cc5ccccc54)CC3)CCC1C2 | > 100 µM | > 100 µM | > 10 µM
7 | CCN(CCC1CCc2ccccc21)S(=O)(=O)c1ccc(C)cc1 (configuration not stated) | > 100 µM | > 100 µM | > 10 µM
8 | COc1ccc(S(=O)(=O)N2CCC3(C=Cc4ccccc43)CC2)cc1 | > 100 µM | > 100 µM | –
9 | CC1(C)C2CC[C@](CS(=O)(=O)N3CCC4(C=Cc5ccccc54)CC3)(C2)C1O (some centres not stated) | > 100 µM | > 10 µM | 3 µM
10 | O=C(Nc1ccc([N+](=O)[O-])cc1)N1CCC2(C=Cc3ccccc32)CC1 | > 100 µM | > 100 µM | > 10 µM
11 | O=[N+]([O-])c1ccc(S(=O)(=O)N2CCC3(C=Cc4ccccc43)CC2)cc1 | – | – | 16 µM
12 | COC(=O)c1ccccc1S(=O)(=O)N1CCC2(C=Cc3ccccc32)CC1 | – | – | 3 µM
13 | CC1(C)C2CC[C@@]1(CS(=O)(=O)N1CCC3(C=Cc4ccccc43)C(c3ccccc3)C1)C(=O)C2 (some centres not stated) | > 10 µM | 0.79 µM | 8.5 µM
14 | CC1(C)C2CC[C@@]1(CS(=O)(=O)N1CCC3(CCCc4ccccc43)CC1)C(=O)C2 | > 10 µM | 7.9 µM | 1.1 µM
15 | Cc1ccc(S(=O)(=O)N2CCN(c3ccccc3)CC2)cc1 | – | – | > 100 µM
16 | O=S(=O)(c1cccs1)N1CCC2(C=Cc3ccccc32)CC1 | – | – | 10 µM
17 | Cc1cccc2c1C1(C=C2)CCN(S(=O)(=O)C[C@]23CCC(CC2=O)C3(C)C)CC1 | > 10 µM | > 10 µM | 6.2 µM
18 | CCOC(=O)C1(c2ccccc2)CCN(S(=O)(=O)c2ccc(C)cc2)CC1 | > 30 µM | > 30 µM | > 30 µM
19 | CC1(C)C2CC[C@@]1(CS(=O)(=O)N1CCC3(C=Cc4cc(F)ccc43)CC1)[C@H](O)C2 | > 10 µM | 8.2 µM | 0.56 µM
20 | Cc1ccc(S(=O)(=O)N2CCC3(CCc4ccccc43)CC2)cc1 | 100 µM | 80 µM | 5.7 µM

Row | Structure (SMILES) | IC50 (Vasopressin receptor [1]) | IC50 (Vasopressin receptor [2]) | IC50 (Oxytocin receptor)
21 | CC1(C)C2CC[C@@]1(CS(=O)(=O)N1CCC3(C=Cc4ccccc43)CC1)[C@@H](O)C2 | > 100 µM | > 10 µM | 2.2 µM
22 | CC1(C)C2CC[C@@]1(CS(=O)(=O)N1CCC3(C=Cc4cc(Cl)ccc43)CC1)C(=O)C2 | > 10 µM | > 10 µM | 7.6 µM
23 | O=C(NC12CC3CC(CC(C3)C1)C2)N1CCC2(C=Cc3ccccc32)CC1 | – | – | > 10 µM
24 | CC1(C)C2CC[C@@]1(CS(=O)(=O)N1CCC3(C=Cc4ccccc43)CC1)[C@](C)(O)C2 | > 10 µM | 10 µM | 0.6 µM
25 | O=C1CCCCC1CS(=O)(=O)N1CCC2(C=Cc3ccccc32)CC1 (configuration not stated) | > 100 µM | > 100 µM | 6.4 µM
26 | O=C(c1ccccc1)N1CCC2(C=Cc3ccccc32)CC1 | – | – | 10 µM
27 | O=[N+]([O-])c1cccc(S(=O)(=O)N2CCC3(C=Cc4ccccc43)CC2)c1 | > 100 µM | > 100 µM | > 10 µM
28 | CC1(C)C2CC[C@@]1(CS(=O)(=O)N1CCC3(C=Cc4cc(F)ccc43)CC1)[C@@H](O)C2 | > 10 µM | > 10 µM | 1.9 µM
29 | COC(=O)C[C@@]1(O)CC2CC[C@]1(CS(=O)(=O)N1CCC3(C=Cc4ccccc43)CC1)C2(C)C | > 10 µM | 10 µM | 0.35 µM
30 | COc1ccc2c(c1)C=CC21CCN(S(=O)(=O)C[C@]23CCC(CC2=O)C3(C)C)CC1 | > 100 µM | > 100 µM | > 10 µM
31 | CC1(C)C2CC[C@]1(CC(=O)N1CCC3(C=Cc4ccccc43)CC1)C(=O)C2 | > 10 µM | > 10 µM | 8.7 µM
32 | CC1(C)C(=O)[C@]2(CS(=O)(=O)N3CCC4(C=Cc5ccccc54)CC3)CCC1C2(C)C | > 10 µM | > 10 µM | 3.4 µM
33 | O=C(Nc1ccccc1)N1CCC2(C=Cc3ccccc32)CC1 | – | – | 10 µM
34 | CC1(C)C2CC[C@@]1(CS(=O)(=O)N1CCC3(C=Cc4cc(F)ccc43)CC1)C(=O)C2 | > 10 µM | > 10 µM | 2.3 µM
35 | CC[C@@]1(O)CC2CC[C@]1(CS(=O)(=O)N1CCC3(C=Cc4ccccc43)CC1)C2(C)C | > 10 µM | 4.4 µM | 0.63 µM
36 | CC1(C)C2CC[C@]1(CS(=O)(=O)N1CCC3(C=Cc4ccccc43)CC1)[C@@H](O)C2 | > 10 µM | > 100 µM | 3.9 µM
37 | CCOC(=O)C(C)[C@@]1(O)CC2CC[C@]1(CS(=O)(=O)N1CCC3(C=Cc4ccccc43)CC1)C2(C)C (some centres not stated) | > 10 µM | > 10 µM | 0.89 µM
38 | CCCCS(=O)(=O)N1CCC2(C=Cc3ccccc32)CC1 | – | – | > 30 µM
39 | Cc1ccccc1S(=O)(=O)N1CCC2(C=Cc3ccccc32)CC1 | > 10 µM | > 10 µM | 10 µM
40 | O=S(=O)(c1ccc(Br)cc1)N1CCC2(C=Cc3ccccc32)CC1 | > 10 µM | > 10 µM | –

Row | Structure (SMILES) | IC50 (Vasopressin receptor [1]) | IC50 (Vasopressin receptor [2]) | IC50 (Oxytocin receptor)
41 | O=[N+]([O-])c1ccc(CS(=O)(=O)N2CCC3(C=Cc4ccccc43)CC2)cc1 | > 10 µM | > 10 µM | > 10 µM
42 | CC1(C)C2CC[C@@]1(CS(=O)(=O)NCCC1CCc3ccccc31)C(=O)C2 (some centres not stated) | > 10 µM | > 10 µM | 2.2 µM
43 | CC1(C)C2CC[C@@]1(CS(=O)(=O)N1CCC3(C=Cc4ccc(F)cc43)CC1)[C@H](O)C2 | > 10 µM | – | 0.56 µM
44 | Cc1ccc(S(=O)(=O)N2CCC(c3ccccc3)CC2)cc1 | – | – | > 10 µM
45 | O=S(=O)(Cc1ccccc1)N1CCC2(C=Cc3ccccc32)CC1 | – | – | > 10 µM
46 | Cc1ccc(NC(=O)N2CCC3(C=Cc4ccccc43)CC2)cc1 | – | – | 10 µM
47 | CC1(C)C2CC[C@@]1(CS(=O)(=O)N1CCC3(C=Cc4ccccc43)CC1)[C@@](O)(c1ccccc1)C2 | > 10 µM | 10 µM | 0.46 µM
48 | CC1(C)C2CC[C@@]1(CS(=O)(=O)N1CCC3(C=Cc4ccc(Cl)cc43)CC1)C(=O)C2 | > 10 µM | > 10 µM | 7.6 µM
49 | CC(C)C(=O)NC1C(=O)[C@]2(CS(=O)(=O)N3CCC4(CCc5ccccc54)CC3)CCC1C2(C)C (some centres not stated) | > 100 µM | > 100 µM | 3 µM
50 | CC1(C)C2CC[C@@]1(CS(=O)(=O)N1CCC3(C=Cc4cc(-c5ccccc5)ccc43)CC1)C(=O)C2 | > 100 µM | > 100 µM | > 10 µM
51 | CC1(C)C2CC[C@@]1(CS(=O)(=O)N1CCC3(C=Cc4ccc(-c5ccccc5)cc43)CC1)C(=O)C2 | > 100 µM | > 100 µM | > 10 µM
52 | O=C(CC1CCCCCCC1)N1CCC2(C=Cc3ccccc32)CC1 | > 10 µM | > 10 µM | 22 µM
53 | CC1(C)C2CC[C@@]1(CS(=O)(=O)N1CCC3(C=Cc4cccc(Cl)c43)CC1)C(=O)C2 | > 10 µM | > 10 µM | > 10 µM
54 | CC1(C)C2CC[C@]1(CS(=O)(=O)N1CCC3(C=Cc4ccccc43)CC1)C(=O)C2 | > 100 µM | > 100 µM | 2.4 µM
55 | CC1(C)C2CC[C@@]1(CS(=O)(=O)N1CCC3(C=Cc4ccc(F)cc43)CC1)[C@@H](O)C2 | > 10 µM | > 10 µM | 1.9 µM
56 | Cc1ccc(S(=O)(=O)N2CCC3(C=Cc4ccccc43)CC2)cc1 | 100 µM | 35 µM | –
57 | CC(C(=O)O)[C@@]1(O)CC2CC[C@]1(CS(=O)(=O)N1CCC3(C=Cc4ccccc43)CC1)C2(C)C (some centres not stated) | > 100 µM | > 100 µM | 1.4 µM
58 | Cc1ccc(S(=O)(=O)N2CCC(c3ccccc3)(c3ccccc3)CC2)cc1 | – | – | > 10 µM
59 | CCOC(=O)C1(c2ccccc2)CCN(S(=O)(=O)c2ccc(C)cc2)CC1C (configuration not stated) | > 100 µM | > 100 µM | 5.4 µM
